Series [1] concerns Human immunodeficiency virus 1. Nature of the series: Antiviral activity against wild type HIV1 3B harboring reverse transcriptase infected in human MT4 cells assessed as protection against virus induced cytotoxicity after 5 days by MTT assay. In kind it is functional, cell-based. To be noted: Human immunodeficiency virus 1, 3B, MT4, 120 h. A general note: Formazan colour is commonly taken as a measure of viable cells.

The nature of series [2]: Inhibition of recombinant wild type HIV1 3B reverse transcriptase infected in human MT4 cells assessed as decrease in biotin-dUTP incorporation after 1 hr. Format: cell-based. The settings on record: Human immunodeficiency virus 1, 3B, MT4, 1 h. The method in brief: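 Recombinant HIV-1 RT assayed with a kit ELISA. Enzyme, reconstituted template and nucleotides (DIG-dUTP, biotin-dUTP, dTTP) were incubated in incubation buffer with or without inhibitor for 1 h at 37 °C. Product was captured on streptavidin plates for 1 h at 37 °C, then anti-DIG-POD was added for 1 h at 37 °C, followed by ABTS. Read at OD405.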

Series [3] in a line: AUC(0 to t) in Sprague-Dawley rat at 24 mg/kg, po by LC-MS analysis. To be noted: in vivo. Format: ADME, organism-based.
Series [4] relates to Rattus norvegicus. Kind of series: AUC(0 to infinity) in Sprague-Dawley rat at 24 mg/kg, po by LC-MS analysis. Further details: dose 24 mg/kg, route oral, time infinity. To be noted: in vivo. In kind it is ADME, organism-based.
A short description of series [5]: AUC(0 to t) in Sprague-Dawley rat at 2 mg/kg, iv by LC-MS analysis. In kind it is ADME, organism-based. To be noted: in vivo.
A short description of series [6]: AUC(0 to infinity) in Sprague-Dawley rat at 2 mg/kg, iv by LC-MS analysis. In kind it is ADME, organism-based. Further details: dose 2 mg/kg, time infinity, route intravenous. To be noted: in vivo.
Series [7] can be described thus: MRT(0 to t) in Sprague-Dawley rat at 24 mg/kg, po by LC-MS analysis. In kind it is ADME, organism-based. The settings on record: in vivo.
A short description of series [8]: MRT(0 to infinity) in Sprague-Dawley rat at 24 mg/kg, po by LC-MS analysis. To be noted: in vivo. Format: ADME, organism-based.
Series [9] can be described thus: MRT(0 to t) in Sprague-Dawley rat at 2 mg/kg, iv by LC-MS analysis. In kind it is ADME, organism-based. To be noted: in vivo.
Series [10] can be described thus: MRT(0 to infinity) in Sprague-Dawley rat at 2 mg/kg, iv by LC-MS analysis. Format: ADME, organism-based. To be noted: in vivo.
The test system of series [11] is Rattus norvegicus. Nature of the series: VRT(0 to t) in Sprague-Dawley rat at 24 mg/kg, po by LC-MS analysis. In kind it is ADME, organism-based. To be noted: in vivo.
Series [12] has as its system Rattus norvegicus. Kind of series: VRT(0 to infinity) in Sprague-Dawley rat at 24 mg/kg, po by LC-MS analysis. In kind it is ADME, organism-based. The settings on record: in vivo.
Series [13] concerns Rattus norvegicus. Kind of series: VRT(0 to t) in Sprague-Dawley rat at 2 mg/kg, iv by LC-MS analysis. In kind it is ADME, organism-based. To be noted: in vivo.
The subject of series [14] is Rattus norvegicus. Kind of series: VRT(0 to infinity) in Sprague-Dawley rat at 2 mg/kg, iv by LC-MS analysis. Format: ADME, organism-based. The settings on record: in vivo.
A short description of series [15]: Apparent half life in Sprague-Dawley rat at 24 mg/kg, po by LC-MS analysis. In kind it is ADME, organism-based. The settings on record: in vivo, read-out: t1/2(app) (converted).
Series [16] is described as follows: Apparent half life in Sprague-Dawley rat at 2 mg/kg, iv by LC-MS analysis. Format: ADME, organism-based. The settings on record: in vivo, read-out: t1/2(app) (converted).
Series [17] in a line: Tmax in Sprague-Dawley rat at 24 mg/kg, po by LC-MS analysis. Format: ADME, organism-based. The settings on record: in vivo.
Series [18] deals with Rattus norvegicus. Kind of series: Apparent clearance during terminal phase in Sprague-Dawley rat at 2 mg/kg, iv by LC-MS analysis. Format: ADME, organism-based. The settings on record: in vivo.
Series [19] can be described thus: Cmax in Sprague-Dawley rat at 24 mg/kg, po by LC-MS analysis. To be noted: in vivo. In kind it is ADME, organism-based. More on the design: dose 24 mg/kg, route oral.
Series [20] can be described thus: Cmax in Sprague-Dawley rat at 2 mg/kg, iv by LC-MS analysis. Format: ADME, organism-based. Further details: dose 2 mg/kg, route intravenous. To be noted: in vivo.
For series [21], the system named is Mus musculus. Nature of the series: Toxicity in Kunming mouse assessed as mortality at 2000 mg/kg, ig administered via gavage measure after 2 weeks. In kind it is organism-based. The settings on record: in vivo, po, 336 h.
In series [22] the test system is Mus musculus. Nature of the series: Toxicity in Kunming mouse assessed as increase in body weight at 2000 mg/kg, ig administered via gavage measure after 2 weeks. The settings on record: in vivo, po, 336 h. Format: organism-based.

Molecules are shown by their SMILES.

The term EC50 denotes the concentration at which the effect is half-maximal. What is called IC50 is the midpoint of a concentration-inhibition curve. For orientation: AUC(0-t) means exposure summed from dosing to a finite time, without extrapolation to infinity. A higher AUC(0-t) goes with high exposure. For orientation: AUC means concentration integrated over time. A high value points to high exposure. As usually defined, the AUC(0-inf) is total exposure, with the tail of the curve extrapolated. Low readings indicate less exposure, high ones more exposure. As usually defined, the MRT last is a mean duration of stay, worked out from the concentration-time curve. For orientation: MRT inf means a mean duration of stay, worked out from the concentration-time curve. In general, Tmax refers to the time from dosing to the highest level. A word on the Cmax: it is the maximum level reached in the sampled fluid or tissue. For the compound `Cc1cc(/C=C/C#N)cc(C)c1Oc1nc(NC2CCN(Cc3ccc(S(N)(=O)=O)cc3)CC2)nc2ccsc12`, in series [1], the concentration giving a half-maximal response (EC50) worked out at 1.22 nM. In addition, the IC50 in series [2] was found to be 160 nM. The figures for the AUC(0-t) in series [3] and in [5] were 2320 ng·h/mL and 1370 ng·h/mL, respectively. For the same compound, the area under the curve (AUC) in series [4] is 2692.2 ng·h/mL. This compound also returned an AUC(0-inf) in series [6] of 1390 ng·h/mL. Moreover, the mean residence time MRT last in [7] was 3.71 h; in [9] it was 1.57 h. For the same compound, the MRT inf in [8] is 5.54 h; in [10], 1.69 h. The “VRT(t)” value in [11] is 8.11 hr2; in series [13] it was 2.78 hr2. The VRT is reported as 35.67 hr2 in series [12] and 3.72 hr2 in series [14]. Also, the results for the half-life in [15] and in series [16] were 3.93 h and 1.34 h, respectively. Further, the Tmax in series [17] was determined as 1.7 h. Further, the CLz/F in series [18] amounted to 0.242 mL/min/kg. The highest concentration (Cmax) in series [19] is 553 ng/mL; in [20], 2220 ng/mL. In addition, the Activity entry in series [21] and in series [22] was “Non-Toxic” in each case.

The values are drawn from ChEMBL document CHEMBL4049458, “Structure-Based Optimization of Thiophene[3,2-d]pyrimidine Derivatives as Potent HIV-1 Non-nucleoside Reverse Transcriptase Inhibitors with Improved Potency against Resistance-Associated Variants” (J Med Chem, 2017).
